Activity calls are given as the source filed them. The calls are words filed in the database; no cut-off is given here.
Key:
[1] = system: KB; test: Antiproliferative activity against human KB cells after 72 hrs by […] blue dye assay; type: functional, cell-based
In short: (§1)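 KB, etoposide-resistant KB/7D (kept in 7 µM etoposide), CPT-resistant KB CPT 100 (kept in 100 nM CPT) and revertant KB CPT 100rev cells, all grown in RPMI 1640 with 10% FBS. Log-phase cells seeded at 5000 cells/mL and exposed to a range of drug concentrations for 72 h. Growth read by […] blue dye assay; IC50 = 50% growth inhibition. Resistance ratio = KBCPT100 IC50 over KB IC50.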

[2] = Antiproliferative activity against human camptothecin-resistant KBCPT100 cells after 72 hrs by […] blue dye assay; type: functional, cell-based; conditions: KBCPT100, 72 h; in short: as §1
[3] = Antiproliferative activity against human partially revertant camptothecin-resistant KBCPT100 cells after 72 hrs by […] blue dye assay; type: functional, cell-based; conditions: KBCPT100, 72 h; in short: as §1
[4] = Antiproliferative activity against human VP16-resistant KB-7d cells overexpressing MRP after 72 hrs by […] blue dye assay; type: functional, cell-based; conditions: KB7D; in short: as §1
[5] = Resistance ratio of IC50 for human camptothecin-resistant KBCPT100 cells to IC50 for human KB cells; type: functional; in short: as §1
[6] = biological target: T1, DNA topoisomerase 1 (Homo sapiens) (UniProt P11387); test: Inhibition of DNA topoisomerase 1 in human KB cells using [C14]thymidine assessed as protein-linked DNA breaks formation at 2.5 uM after 30 mins by […]; type: cell-based
T1 sequence (whole entry): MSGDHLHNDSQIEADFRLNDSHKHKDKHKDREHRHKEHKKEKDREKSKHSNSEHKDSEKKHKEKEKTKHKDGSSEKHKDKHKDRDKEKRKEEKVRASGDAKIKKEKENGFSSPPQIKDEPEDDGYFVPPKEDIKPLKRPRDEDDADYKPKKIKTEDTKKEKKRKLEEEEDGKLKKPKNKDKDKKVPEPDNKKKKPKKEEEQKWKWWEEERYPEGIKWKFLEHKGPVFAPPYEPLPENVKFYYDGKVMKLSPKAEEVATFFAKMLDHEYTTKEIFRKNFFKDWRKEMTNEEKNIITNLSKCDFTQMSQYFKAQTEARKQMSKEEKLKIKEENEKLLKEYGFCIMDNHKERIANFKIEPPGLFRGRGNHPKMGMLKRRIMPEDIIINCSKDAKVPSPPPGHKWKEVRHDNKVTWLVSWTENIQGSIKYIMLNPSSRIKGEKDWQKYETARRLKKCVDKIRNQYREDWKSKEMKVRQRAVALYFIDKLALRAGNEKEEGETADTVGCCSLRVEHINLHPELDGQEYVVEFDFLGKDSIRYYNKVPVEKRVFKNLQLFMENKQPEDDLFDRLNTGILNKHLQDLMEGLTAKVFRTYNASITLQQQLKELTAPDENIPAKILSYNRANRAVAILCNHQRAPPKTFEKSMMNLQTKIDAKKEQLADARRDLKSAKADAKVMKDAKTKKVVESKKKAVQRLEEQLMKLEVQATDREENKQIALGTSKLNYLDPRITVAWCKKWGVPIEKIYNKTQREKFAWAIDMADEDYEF
In short: (§2)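 KB cells labeled with [14C]thymidine for 24 h, then treated with compound (2.5 or 22.5 µM) at 37 °C. Protein-linked DNA breaks quantified by potassium-SDS co-precipitation.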

[7] = biological target: T1, DNA topoisomerase 1 (Homo sapiens); test: Inhibition of recombinant DNA topoismerase1-mediated cleavage activity at 25 uM after 15 mins by […]
In short: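 32P-labeled ON5/ON4 oligoduplex (50 fmol) incubated with purified recombinant topoisomerase I (220 fmol) ± compound (25 µM) at 37 °C for 15 min. Stopped with SDS (0.5% final), then proteinase K digestion (1 mg/mL final). Cleavage products resolved on 20% denaturing urea/polyacrylamide gel.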

[8] = biological target: T1, DNA topoisomerase 1 (Homo sapiens); test: Inhibition of recombinant DNA topoisomerase1-mediated topo1-linked DNA relegation activity at 25 uM after 30 mins by […]
In short: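 Suicide topo I cleavage complex pre-formed on radiolabeled oligoduplex. Religation started by adding 5 pmol of 13-mer ON6 with compound present, at 37 °C. 25-mer religation product resolved on 20% urea/polyacrylamide gel and quantified by phosphorimager.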

[9] = Inhibition of DNA topoisomerase 2-mediated [alpha32P]dCTP-labelled pBR322 cleavage up to 25 uM after 30 mins by agarose gel electrophoresis
[10] = Inhibition of DNA topoisomerase 2-mediated relegation activity at 250 uM after 30 mins by agarose gel electrophoresis
[11] = biological target: T1, DNA topoisomerase 1 (Homo sapiens); test: Inhibition of DNA topoisomerase 1 in human KB cells using [C14]thymidine assessed as protein-linked DNA breaks formation at 22.5 uM after 30 mins by […]; type: cell-based; in short: as §2
[12] = system: KB; test: Ratio of VP16 IC50 to compound IC50 for human KB cells; type: functional

Row | SMILES | IC50 [1] [nM] | IC50 [2] [nM] | IC50 [3] [nM] | IC50 [4] [nM] | Ratio IC50 [5] | inhibition [6] | inhibition [7] | inhibition [8] | inhibition [9] | inhibition [10] | fold change (FC) [11] | Ratio IC50 [12]
1 | CC[C@@]1(O)C(=O)OCc2c1cc1n(c2=O)Cc2c-1nc1ccccc1c2/C=N\c1ccccc1N[C@@H]1c2cc3c(cc2[C@@H](c2cc(OC)c(O)c(OC)c2)[C@H]2C(=O)OC[C@@H]21)OCO3 | 37 | 112 | 70 | 70 | 2.8 | Active | inactive | Active | inactive | Active | – | –
2 | COc1cc([C@@H]2c3cc4c(cc3[C@@H](O[C@@H]3O[C@@H]5CO[C@@H](C)O[C@H]5[C@H](O)[C@H]3O)[C@H]3COC(=O)[C@H]23)OCO4)cc(OC)c1O [ETOPOSIDE] | 475 | 336 | 374 | 55000 | – | – | – | – | – | – | – | –
3 | CC[C@@]1(O)C(=O)OCc2c1cc1n(c2=O)Cc2cc3ccccc3nc2-1 [CAMPTOTHECIN] | 8.8 | 423 | 24 | 6.8 | 48 | – | – | – | – | – | – | –
4 | CC[C@@]1(O)C(=O)OCc2c1cc1n(c2=O)Cc2c-1nc1ccccc1c2/C=N\c1ccc(N[C@@H]2c3cc4c(cc3[C@@H](c3cc(OC)c(O)c(OC)c3)[C@H]3C(=O)OC[C@@H]32)OCO4)cc1 | 24.5 | 95 | 44 | 37.5 | 2.8 | Active | inactive | Active | inactive | Active | – | –
5 | CC[C@@](O)(C(=O)NC(C)C)c1cc2n(c(=O)c1CO)Cc1c-2nc2ccccc2c1/C=N\c1ccccc1N[C@@H]1c2cc3c(cc2[C@@H](c2cc(OC)c(O)c(OC)c2)[C@H]2C(=O)OC[C@@H]21)OCO3 | 60 | 206 | 141 | 61 | 2.8 | – | inactive | Active | inactive | Active | 7 | 8
6 | CC[C@@](O)(C(=O)NC(C)C)c1cc2n(c(=O)c1CO)Cc1c-2nc2ccccc2c1/C=N\c1ccc(N[C@@H]2c3cc4c(cc3[C@@H](c3cc(OC)c(O)c(OC)c3)[C@H]3C(=O)OC[C@@H]32)OCO4)cc1 | 42.5 | 120 | 57 | 50 | 2.8 | Active | inactive | Active | inactive | Active | – | 10

From ChEMBL document CHEMBL2157971, “Antitumor agents 294. Novel E-ring-modified camptothecin-4β-anilino-4'-O-demethyl-epipodophyllotoxin conjugates as DNA topoisomerase I inhibitors and cytotoxic agents” (Bioorg Med Chem, 2012)
